ChEMBL document CHEMBL4699420, “Pyrazolyl-pyrimidones inhibit the function of human solute carrier protein SLC11A2 (hDMT1) by metal chelation” (RSC Med Chem, 2020)
Each block holds one compound with its values, some of them ahead of it. Activity calls are given as the source filed them. The rule behind the calls is not given here.

Columns and labels:
HEK293T [1] = experiment: (§1) Metal chelating activity assessed as inhibition of human DMT1 expressed in HEK293T cells by measuring inhibition of radiolabeled 55Fe2+ uptake at 10 uM preincubated with compound for 5 mins followed by incubation with Fe2+ and radiolabeled 55Fe2+ for 15 mins at extracellular pH of 5.5 by scintillation counting analysis; type: cell-based; settings: time 20.0 min
Procedure, shortened: (§2)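 HEK293T cells were seeded 30,000/well and transiently transfected with DsRED-hDMT1 by Lipofectamine 24 h later; assays ran the next day. After a wash in uptake solution, cells got a 5 min compound preincubation, then 15 min RT uptake in pH 5.5 uptake solution with 100 μM ascorbate, Fe²⁺ and ⁵⁵Fe²⁺ (0.5 μCi/mL). An ice-cold pH 7.5 wash followed, then scintillation counting, with cpm converted to influx rates.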

[2] = as §1, with “ZIP8” for “DMT1”, “uptake” for “uptake at 10 uM”, “7.4” for “5.5”; type: cell-based; settings: HEK-293T
Procedure, shortened: as §2, with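 “DsRED-hZIP8” for “DsRED-hDMT1”, “Cells” for “After a wash in uptake solution, cells”, “uptake” for “uptake in pH 5.5 uptake solution”, “ice-cold” for “ice-cold pH 7.5”, “counts” for “cpm”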

[3] = Metal chelating activity assessed as compound-Cd2+ complex formation at ratio of 2:1 at 0.4 mM in aqueous buffer of pH 7.4 by isothermal titration calorimetry
Procedure, shortened: (§3)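 Cadmium chloride titrated into 0.4 mM compound (from 10 mM DMSO stock) at 25 °C, stirring 750 rpm. Buffer was 20 mM HEPES/150 mM NaCl pH 7.5 or 20 mM MES/150 mM NaCl pH 5.5. First injection 0.4 μL, then 2 μL every 150 s. Buffer/DMSO control titrations run. Fit to a one-set-of-sites model, with fitting errors on KD.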

HEK293T [4] = experiment: as §1, with “ZIP8” for “DMT1”, “7.4” for “5.5”; type: cell-based; settings: time 20.0 min
Procedure, shortened: as §2, with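 “DsRED-hZIP8” for “DsRED-hDMT1”, “Cells” for “After a wash in uptake solution, cells”, “uptake” for “uptake in pH 5.5 uptake solution”, “ice-cold” for “ice-cold pH 7.5”, “counts” for “cpm”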

[5] = Metal chelating activity assessed as compound-Fe2+ complex formation by UV-Vis titration based analysis
[6] = Metal chelating activity assessed as compound-Cd2+ complex formation by measuring precipitation at 0.4 mM in aqueous buffer of pH 5.5 by isothermal titration calorimetry; procedure, shortened: as §3
[7] = Metal chelating activity assessed as compound-Fe2+ complex formation by measuring precipitation at 10 uM incubated with radilolabeled-55Fe2+ for 15 mins in aqueous buffer of pH 7.4 by scintillation counting analysis
Procedure, shortened: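 Uptake solution (pH 7.4) with 1 μM Fe2+, 100 μM ascorbic acid, 0.5 μCi/mL 55Fe2+ and 10 μM compound, incubated 15 min at RT in polypropylene tubes. Aliquots taken in quadruplicate for scintillation counting of remaining 55Fe2+.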

[8] = Metal chelating activity assessed as compound-Cd2+ complex formation by UV-Vis titration based analysis
[9] = molecular target: T1, Natural resistance-associated macrophage protein 2 (Homo sapiens, UniProt P49281); experiment: Inhibition of human DMT1 expressed in Xenopus oocytes assessed as inhibition of channel currents at -50 mV holding potential by two-electrode voltage clamp assay; type: cell-based; settings: oocyte
T1 sequence (P49281 whole entry): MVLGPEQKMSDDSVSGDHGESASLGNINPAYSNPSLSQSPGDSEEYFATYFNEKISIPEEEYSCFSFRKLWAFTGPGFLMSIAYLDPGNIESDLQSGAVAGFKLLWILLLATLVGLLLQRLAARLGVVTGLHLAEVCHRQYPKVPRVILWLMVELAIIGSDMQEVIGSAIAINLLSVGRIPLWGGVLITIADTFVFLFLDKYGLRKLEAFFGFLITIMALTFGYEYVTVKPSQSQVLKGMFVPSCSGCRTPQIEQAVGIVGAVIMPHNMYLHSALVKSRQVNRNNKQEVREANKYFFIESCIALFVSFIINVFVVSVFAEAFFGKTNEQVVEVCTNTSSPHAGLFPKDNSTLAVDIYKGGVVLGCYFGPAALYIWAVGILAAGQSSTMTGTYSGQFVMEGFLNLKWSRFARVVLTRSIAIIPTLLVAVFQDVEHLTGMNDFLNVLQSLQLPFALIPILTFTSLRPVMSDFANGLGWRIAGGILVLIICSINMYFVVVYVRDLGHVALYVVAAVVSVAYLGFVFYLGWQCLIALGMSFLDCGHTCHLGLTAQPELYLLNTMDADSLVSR
Procedure, shortened: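 Xenopus oocytes were injected with 20 ng hDMT1 cRNA and used 3–5 days later. Holding current at Vh −50 mV was recorded, low-pass filtered at 500 Hz and digitized at 5 kHz.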

[10] = Metal chelating activity assessed as compound-Fe2+ complex formation at 20 uM preincubated with Fe2+ for 5 mins followed by calcein challenge in aqueous buffer of pH 5.5 and measured after 5 mins by calcein quenching assay; settings: time 10.0 min
[11] = molecular target: T1, Natural resistance-associated macrophage protein 2; experiment: Inhibition of human DMT1 expressed in HEK293 cells assessed as inhibition of radiolabeled 55Fe2+ uptake incubated for 1 hr by microplate scintillation counting analysis; type: cell-based; settings: in the assay text read “incubated for 15 mins” for “incubated for 1 hr”
Procedure, shortened: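 HEK293 cells stably expressing DsRED-hDMT1 were cultured in DMEM with 10% FBS, 10 mM HEPES and 1 mM Na-pyruvate, and seeded 50,000/well 24 h ahead. Cells got a 5 min compound preincubation, then 15 min RT uptake at pH 5.5 with 100 μM ascorbate, Fe²⁺ and ⁵⁵Fe²⁺ (0.5 μCi/mL). After an ice-cold pH 7.5 wash, cells sat 1 h in scintillant. Counts were converted to influx rates and fitted with a 4-parameter sigmoid for IC50.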

[12] = Metal chelating activity assessed as compound-Fe2+ complex formation by measuring precipitation at 10 uM incubated with radilolabeled-55Fe2+ for 15 mins in aqueous buffer of pH 7.4 by scintillation counting analysis
[13] = molecular target: T2, Natural resistance-associated macrophage protein 2 (Homo sapiens) (UniProt P49281); experiment: Inhibition of human DMT1 expressed in Xenopus laevis oocytes assessed as reduction in radiolabeled 55Fe2+ uptake at 10 uM preincubated for 5 mins followed by incubation with Fe2+ and radiolabeled 55Fe2+ and measured after 10 mins by scintillation counting method relative to control; type: cell-based; settings: Oocyte, time 15.0 min
T2 sequence (whole entry): T1 sequence (P49281 whole entry)
Procedure, shortened: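 Xenopus oocytes injected with 20 ng hDMT1 cRNA, tested 3-5 days later, 10-15 oocytes per condition. 5 min RT in pH 5.5 transport medium with 10 μM compound, then 10 min with compound, 100 μM ascorbate, 1 μM Fe2+ and 0.5 μCi/mL 55Fe2+. Ice-cold rinse with 250 μM Fe2+, SDS solubilization, scintillation counting. Compound-free and non-injected oocytes run in parallel.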

[14] = molecular target: T2, Natural resistance-associated macrophage protein 2 (Homo sapiens); experiment: Inhibition of human DMT1 expressed in HEK293T cells by measuring inhibition of radiolabeled 55Fe2+ uptake at 10 uM preincubated with compound for 5 mins followed by incubation with Fe2+ and radiolabeled 55Fe2+ for 15 mins at extracellular pH of 5.5 by scintillation counting analysis; type: cell-based; settings: time 20.0 min
Procedure, shortened: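 HEK293T cells seeded at 30,000/well 48 h ahead and transiently transfected 24 h later with DsRED-hDMT1. After wash in uptake buffer, 5 min preincubation with compound, then 15 min at RT in pH 5.5 uptake solution with 100 μM ascorbic acid, Fe2+ and 55Fe2+ (0.5 μCi/mL). Ice-cold pH 7.5 wash, scintillation counting, cpm converted to influx rate.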

Compound: CCc1cc(=O)n(-c2nc(C)cc(=O)[nH]2)[nH]1
inhibition (HEK293T [1]): < 20%

Compound: Cc1cc(=O)[nH]c(-n2[nH]c(C)c(C(=O)Nc3cccc(C(F)(F)F)c3)c2=O)n1
inhibition (HEK293T [1]): < 20%

Compound: Cc1cc(=O)[nH]c(-n2nc3c(c2C)CNCC3)n1
inhibition (HEK293T [1]): < 20%

Compound: Cc1cc(=O)[nH]c(-n2[nH]c(C)c(Cc3ccccc3)c2=O)n1
inhibition (HEK293T [1]): < 20%

Compound: CCc1cc(=O)[nH]c(-n2[nH]c(C)cc2=O)n1
inhibition (HEK293T [1]): < 20%

Compound: Cc1cc(=O)[nH]c(-n2nc(C)c(Cc3ccccc3)c2C)n1
inhibition (HEK293T [1]): < 20%

Compound: Cc1cc(=O)[nH]c(-n2nc(C(C)(C)C)cc2C)n1
inhibition (HEK293T [1]): < 20%

IC50 [2]: 1400 nM
Activity [3]: Active
Activity [5]: inactive
Activity [6]: Active
Activity [7]: Active
Activity [8]: inactive
IC50 [9]: Not Active
Activity [10]: Active
Compound: Cc1cc(=O)[nH]c(-n2nc3c(c2C)CCCC3)n1
Activity (HEK293T [1]): Active
Activity (HEK293T [4]): Active

Compound: Cc1cc(C)nc(-n2nc(C)cc2C)n1
inhibition (HEK293T [1]): < 20%

Compound: Cc1cc(=O)[nH]c(-n2nc3c(c2C)CCC3)n1
inhibition (HEK293T [1]): < 20%

IC50 [11]: 7 µM
Compound: N=C(N)SCc1cccc(CSC(=N)N)c1

Activity [7]: Active
Activity [12]: Active
Activity [10]: Active
Compound: Cc1nn(-c2ccccn2)c(O)c1C(=O)Nc1cccc(C(F)(F)F)c1
Activity (HEK293T [1]): Active
Activity (HEK293T [4]): Active

Compound: CCOC(=O)c1cnc(-n2[nH]c(C)cc2=O)[nH]c1=O
inhibition (HEK293T [1]): < 20%

Compound: Cc1cc(=O)[nH]c(-n2nc(-c3ccccc3)cc2C)n1
inhibition (HEK293T [1]): < 20%

inhibition [13]: 100%
Activity [7]: inactive
inhibition [14]: Active
Compound: N=C(N)SCc1cccc2c1oc1c(CSC(=N)N)cccc12
Activity (HEK293T [4]): inactive

Activity [7]: inactive
Activity [10]: inactive
Compound: Cc1cc(O)nc(-n2nc(C)cc2C)n1
Activity (HEK293T [1]): Active
Activity (HEK293T [4]): Active

Compound: Cc1cc(=O)[nH]c(-n2nc(C)c(-c3ccccc3)c2C)n1
inhibition (HEK293T [1]): < 20%

Compound: Cc1cc(=O)[nH]c(-n2nc3c(c2C)COCC3)n1
inhibition (HEK293T [1]): < 20%
